# High-throughput results from PubChem BioAssay.
# NF-kB expr up: compounds increasing NF-kB expression in human neuronal cells; fold change at 12.5 µM; AID 1239; 190,000 tested, 1.6% active; NF-kB reporter expression; active compounds read high; in the data active = fold change above about 3.3
# STAT1 inh: reduces IFN-gamma driven STAT1 reporter signal; 200,000 tested, 0.35% active; inhibition, % at 5.5 µM; NIH 3T3 STAT1-luciferase reporter, luminescence;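 active = inhibition above a set limit, the mean inhibition across all tested compounds plus 3 SD, cut at about 34% in these data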;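 also: 0% = IFN-gamma with DMSO and 100% = IFN-gamma with 300 µM nifuroxazide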
# STAT3 activator: activators of IL-6 induced STAT3 signaling; U3A cells, IL-6 STAT3-luciferase reporter, luminescence; 100% = signal with IL-6 EC80 alone; AID 871; 190,000 tested, 0.91% active; activation (% of control), % at 5.6 µM;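 active = activation above the screen-wide mean of compound activation plus 3 SD, cut at about 130% in these data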;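 also: 0% = background luminescence of wells with medium and substrate only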
#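 Material: STAT1-lacking human U3A cells, STAT3 luciferase reporter | Benchmarks: IL-6-only wells as 100% reference | Probe or stimulus: IL-6 (33 ng/mL) | Timing: Compound 1 h, then IL-6 6 h at 37 °C | Detection: Luminescence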
# APP 5'UTR act: activates APP 5'UTR luciferase reporter | 190,000 tested, 1% active | activation, % at 2 µM | SH-SY5Y APP 5'UTR luciferase reporter, luminescence; zero percent = DMSO vehicle wells;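 active = activation above a set limit, based on mean plus 3 SD of controls, cut at about 140% in these data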
# STAT1 activator: STAT1 signaling activation | NIH 3T3 STAT1-luciferase reporter, IFN-gamma, luminescence; 100% = IFN-gamma alone, no compound | activation (% of control), % at 5.5 µM | 200,000 tested, 2.6% active;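 active = activation above the screen-wide mean activation plus 3 SD, cut at about 130% in these data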;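 also: raw ratio to IFN-gamma control signal so 100% means no change and 0% no light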
# STAT3 inh: inhibitors of IL-6 induced STAT3 signaling; U3A cells, IL-6 STAT3-luciferase reporter, luminescence; host cell line lacks STAT1; inhibition, % at 5.5 µM; 190,000 tested, 0.89% active;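 active = inhibition above the mean inhibition across all screened compounds plus 3 SD, cut at about 44% in these data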;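 also: 0% = DMSO only wells and 100% = 100 µM nifuroxazide control wells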
# * hit, by the source's call; . = not tested or not shown. Shown are actives, neighbours in structure and some others; about 4.9% of the full set was active somewhere.
SMILES,NF-kB expr up,STAT1 inh,STAT3 activator,APP 5'UTR act,STAT1 activator,STAT3 inh
O=C(Nc1ccccc1Cl)c1ccc(-n2cccn2)c([N+](=O)[O-])c1,1.1,-9,88,8,105,18
COc1cccc(NC(=O)Nc2ccc3nsnc3c2)c1,1.8,-35,94,.,131*,12
CC(Oc1ccc2ccc(=O)oc2c1)C(=O)c1ccccc1 (stereo not drawn),0.95,-6,79,-2,106,23
COc1cccc(/C=C/C(=O)c2ccc[nH]2)c1,6.6*,-30,106,201*,128,-10
O=C(Nc1cc2cccc([N+](=O)[O-])c2oc1=O)c1cccs1,0.88,-19,100,-19,115,1
O=C(Oc1ccc2ccccc2c1)c1ccco1,1.2,-8,101,-19,106,3
Cc1ccc(N(CC(=O)Nc2ccc(-c3nc4ccc(C)cc4s3)cc2)S(C)(=O)=O)cc1,1.9,-47,106,121,140*,3
COc1ccc(/C=C/C(=O)C2(O)CCCCC2)cc1OC,1.7,7,94,17,94,9
CN(C)CCCN=c1cc(-c2ccccc2)oc2ccc(Cl)cc12,1.5,-54,104,129,148*,-1
Cc1cccc(-n2ncc3c(NCc4cccs4)ncnc32)c1,2.2,-34,102,76,131*,2
Fc1ccc(NC(=S)NNc2ncc(C(F)(F)F)cc2Cl)c(F)c1,0.35,59*,49,0,46,62*
CCCOc1ccc(-c2nnc(-c3ccncc3)o2)cc1,3.7*,-29,87,124,126,21
Cc1ccc2cc(C=O)c(N(C)C)nc2c1,1.3,2,134*,-19,98,-38
COc1ccc2c(c1)CC/C(=C/c1ccco1)C2=O,8.1*,-37,70,181*,133*,38
CC(C)OC(=O)CSc1nnnn1-c1ccc2c(c1)OCCO2,2.1,-31,100,20,129*,0
CC1(C)CN2C(=O)c3ccccc3C2(C)S1 (stereo not drawn),1.2,2,100,-11,97,3
COc1cc(OC)cc(C(=O)NNC(=S)NCc2ccco2)c1,0.93,4,102,-3,95,-1
CCN(C(=O)COC(=O)CNC(=O)c1ccc(C)s1)c1ccccc1,1.3,-3,100,0,101,2
Cc1cnc([N+](=O)[O-])n1CCOC(=O)NC(=O)c1cccc(F)c1,1.1,0,105,18,100,0
Cn1c(CNc2ccc(Cl)cc2)nc2ccccc21,3.9*,-47,163*,175*,143*,-71
Fc1ccc(NC(=S)NCCN2CCOCC2)c(F)c1F,1.5,-5,96,11,105,13
Brc1ccccc1-n1nnc(-c2nccs2)n1,3.9*,-34,.,127,133*,.
CN(Cc1ccccc1)Cc1nc2scc(-c3ccccc3)c2c(=O)[nH]1,1.1,0,92,38,99,14
Cc1cccc(-n2ncc3c(NC(C)C)ncnc32)c1,5*,-52,90,158*,150*,13
c1ccc(OCc2nc(-c3ccccc3)no2)cc1,2.8,-46,97,34,142*,6
SMILES,NF-kB expr up,STAT1 inh,STAT3 activator,APP 5'UTR act,STAT1 activator,STAT3 inh
O=C(NNC(=O)c1ccncc1)NC1CCCCC1,1.2,3,95,-15,96,9
COC(=O)Cc1ccc(NC(=O)c2ccccc2Cl)cc1,1.2,-9,94,-9,105,11
COc1ccc(OC)c2c1sc(=NC(=O)C(C)(C)C)n2C,1.3,-4,93,-7,104,14
COc1cccc(NC(=O)C(NC2CCCC2)c2ccccc2)c1 (stereo not drawn),1.1,3,104,1,98,0
Nc1ccc(NC(=O)NC2CCCCC2)cc1,1.4,-16,95,4,115,12
COc1ccc(NC(=O)/C=C/c2ccccc2)c([N+](=O)[O-])c1,1.4,-54,107,76,147*,-9
CC(C)OCCCNC(=O)C1CCN(S(=O)(=O)N2CCCC2)CC1,1.1,-3,98,-12,103,10
